Source: ChEMBL document CHEMBL4316652, “Kenalactams A-E, Polyene Macrolactams Isolated from Nocardiopsis CG3” (J Nat Prod, 2019)
In brackets after ≈: the same amount, converted by molar mass. Activity calls are given as the source filed them. The calls are words filed in the database; no cut-off is given here.

Assays:
Candida albicans [1] = assay: Antifungal activity against Candida albicans DSM 1665 by serial dilution method; type: functional
Summary of the method: (§1)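 Fungi were tested by serial dilution in MYG medium (1.0% phytone peptone, 1.0% glucose, 50 mM HEPES, pH 7.0). The top well held 67 μg/mL final, from a 1 mg/mL stock. Methanol served as negative control. The MIC was recorded.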

Mucor hiemalis = assay: Antifungal activity against Mucor hiemalis DSM 2656 by serial dilution method; type: functional; summary of the method: as §1
Trypanosoma brucei = assay: Antimicrobial activity against Trypanosoma brucei; type: functional
MCF7 = assay: Cytotoxicity against human MCF7 cells measured after 5 days by MTT assay; type: functional, cell-based; details: MCF7, 120 h
A549 = assay: Cytotoxicity against human A549 cells measured after 5 days by MTT assay; type: functional, cell-based; details: A549, 120 h
Bacillus subtilis = assay: Antibacterial activity against Bacillus subtilis DSM10 by serial dilution method; type: functional
KB 3-1 = assay: Cytotoxicity against human KB3-1 cells measured after 5 days by MTT assay; type: functional, cell-based
SK-OV-3 = assay: Cytotoxicity against human SKOV3 cells measured after 5 days by MTT assay; type: functional, cell-based; details: SK-OV-3, 120 h
Hepatitis C virus = assay: Antiviral activity against HCV JC1 infected in human Huh7.5 cells assessed as reduction in viral infection treated for 4 hrs followed by compound washout and measured after 3 days by luciferase reporter gene assay; type: functional, organism-based; details: Hepacivirus hominis
Summary of the method: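 Huh-7.5 cells were electroporated with the Luc-Jc1 reporter virus in the presence of compound. After 4 h the inoculum was removed, and the monolayers were washed three times with PBS and given fresh compound-free medium. Cells were lysed at 3 days for luciferase read-out. Runs were in duplicate, reported as mean and standard deviation.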

PC-3 = assay: Cytotoxicity against human PC3 cells measured after 5 days by MTT assay; type: functional, cell-based; details: PC-3, 120 h
Escherichia coli = assay: Antibacterial activity against Escherichia coli DSM1116 by serial dilution method; type: functional
L929 = assay: Cytotoxicity against mouse L929 cells measured after 5 days by MTT assay; type: cell-based
Staphylococcus aureus = assay: Antibacterial activity against Staphylococcus aureus Newman by serial dilution method; type: functional
Candida albicans [2] = assay: Antifungal activity against amphotericin B-resistant Candida albicans; type: functional
Summary of the method: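 Broth serial dilution MIC in 96-well plates using MYG medium for fungi (1.0% phytone peptone, 1.0% glucose, 50 mM HEPES, pH 7.0). Compounds were added as 20 µL aliquots of a 1 mg/mL stock, giving 67 μg/mL final in the first well. Methanol served as negative control.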

[3] = Homo sapiens, KB 3-1, 120 h, read-out: IC50
[4] = Mus musculus, L929, 120 h, read-out: IC50

| Molecule | MIC (Candida albicans [1]) | MIC (Mucor hiemalis) | IC50 (A549) [µM] | MIC (Bacillus subtilis) | IC50 (KB 3-1; [3]) [µM] | IC50 (SK-OV-3) [µM] | Activity (Hepatitis C virus) | IC50 (PC-3) [µM] | MIC (Escherichia coli) | MIC (Staphylococcus aureus) | also measured |
| --- | --- | --- | --- | --- | --- | --- | --- | --- | --- | --- | --- |
| NYSTATIN | 8.8 µg/mL | 4.16 µg/mL |  |  |  |  |  |  |  |  |  |
| CC1=C\C=C\C[C@H](C)NC(=O)/C=C/C=C/C=C/[C@H](C)[C@@H](O)[C@H](O)[C@@H](O)C[C@@H](O)/C=C\C=C\C(C)=C\1 |  |  |  |  |  |  |  |  |  |  | MIC (Trypanosoma brucei): 0.8 µM (≈ 0.387 µg/mL) |
| C\C1=C/C=C/C=C/C=C\C=C/[C@H](C)CNC(=O)/C(C)=C/C=C/C=C/C=C\C=C/[C@H](C)CNC1=O | 66.7 µg/mL (≈ 145 µM) | 66.7 µg/mL (≈ 145 µM) | 16.3 | inactive | 6.8 | 14.2 | Active | 6.3 | inactive | 66.7 µg/mL (≈ 145 µM) | IC50 (MCF7): 16.4 µM; IC50 (L929; [4]): 32.8 µM |
| CC1=C/[C@H](O)[C@H](O)\C=C/C=C/C=C/C=C\C=C/[C@H](C)CNC(=O)\C=C/C=C/1 | inactive | inactive |  | inactive |  |  | inactive |  | inactive | inactive |  |
| CC1=C\C=C\C=C/C=C\[C@H](C)CNC(=O)/C(C)=C/C=C/C(C)=C/C=C/C=C\C=C/[C@H](C)CNC(=O)\C(C)=C\C=C\1 |  |  | 6.5 |  | 2.4 | 5.5 |  | 2.1 |  | 66.7 µg/mL (≈ 124 µM) | IC50 (L929; l929): Non-Toxic |
| C/C1=C/C=C/C(C)=C/C=C/C=C\C=C/[C@H](C)CNC(=O)/C(C)=C/C=C/C(C)=C/C=C/C=C\C=C/[C@H](C)CNC1=O | inactive | inactive |  | inactive |  |  | Active |  | inactive |  |  |
| CC1=C\C=C\C=C\C(C)CNC(=O)/C=C(O)/C=C/C(C)=C/C=C/C(O)C(O)C(O)C(=O)/C=C\C=C\1 (stereo unspecified) |  |  |  |  |  |  |  |  |  |  | MIC (Candida albicans [2]): 4 µg/mL (≈ 8.31 µM) |
| CC1=C\C=C\C=C\C=C/C=C\[C@H](C)CNC(=O)/C(C)=C/C=C/C=C/C=C\C=C/[C@H](C)CNC(=O)\C(C)=C\1 | inactive | inactive | 32.1 | inactive | 5.4 | 10 | Active | 5 | inactive | 16.7 µg/mL (≈ 33.5 µM) | IC50 (MCF7): 18.1 µM; IC50 (L929; [4]): 42.2 µM |
| CN(C)[C@@H]1C(O)=C(C(N)=O)C(=O)[C@@]2(O)C(O)=C3C(=O)c4c(O)cccc4[C@@](C)(O)[C@H]3[C@H](O)[C@@H]12 [OXYTETRACYCLINE] |  |  |  | 2.08 µg/mL (≈ 4.52 µM) |  |  |  |  | 1.66 µg/mL (≈ 3.61 µM) | 0.05 µg/mL (≈ 0.109 µM) |  |
| C/C(=C\c1csc(C)n1)[C@@H]1C[C@@H]2O[C@]2(C)CCC[C@H](C)[C@H](O)[C@@H](C)C(=O)C(C)(C)[C@@H](O)CC(=O)O1 [PATUPILONE] |  |  | 0.004 |  | 5.3e-05 | 0.00024 |  | 0.0022 |  |  | IC50 (MCF7): 7.4e-05 µM; IC50 (L929; [4]): 0.00075 µM |
| CC1=C/[C@H](O)[C@H](O)\C=C/C=C/C=C/C=C\C=C/[C@H](C)CNC(=O)/C=C/C=C/1 |  |  |  |  |  |  |  |  |  |  | IC50 (KB 3-1; kb 3-1): Not Active; IC50 (L929; l929): Non-Toxic |
